Experimental data pooled from the literature.
EGFR: Epidermal growth factor receptor (EGFR, Homo sapiens, UniProt P00533)

| Structure (SMILES) | target | observed | action | technique | endpoint | value |
| --- | --- | --- | --- | --- | --- | --- |
| CC#CC(=O)N1CC[C@@H](n2cc(-c3ccc(Oc4c(F)cccc4F)cc3)c3c(N)n[nH]c(=O)c32)C1 | EGFR | binding |  | competition with immobilised ligand | Kd | 270 nM |
| C=CC(=O)Nc1cc(Nc2nccc(-c3cn(C4CC4)c4ccccc34)n2)c(OC)cc1N(C)CCN(C)C | Epidermal growth factor receptor (EGFR, Homo sapiens, UniProt P00533, G719S) | enzyme activity | inhibitor | TR-FRET | IC50 | 82.8 nM |
| CCN(CC)C/C=N/NC(=O)Nc1cc2c(Nc3ccc(F)c(Cl)c3)ncnc2cc1O[C@H]1CCOC1 | EGFR | enzyme activity | inhibitor |  | IC50 | 0.4 nM |
| C=C(Cl)C(=O)Nc1cc(Nc2nc(Nc3cnn(C)c3)c3sccc3n2)c(OC)cc1N(C)CCN(C)C | Epidermal growth factor receptor (EGFR, Homo sapiens, UniProt P00533, C797S/L858R/T790M) | enzyme activity | inhibitor | ELISA | IC50 | > 1000 nM |
| COc1cc2ncnc(Nc3ccc(O)cc3)c2cc1OC | EGFR | binding |  |  | Kd | 26 nM |
| O=C(N/N=C/c1cccn1CCCN1CCCCC1)Nc1cc2c(Nc3ccc(F)c(Cl)c3)ncnc2cc1O[C@H]1CCOC1 | EGFR | enzyme activity | inhibitor |  | IC50 | 0.8 nM |
| C=C(Cl)C(=O)Nc1cc(Nc2nc(N3CCc4sccc4C3)c3sccc3n2)c(OC)cc1N(C)CCN(C)C | EGFR | enzyme activity | inhibitor | ELISA | IC50 | 996 nM |
| COc1cc2ncc(-c3ccccc3)nc2cc1OC | EGFR | binding |  |  | Kd | > 10000 nM |
